Screens deposited in PubChem BioAssay by The Scripps Research Institute Molecular Screening Center.
Sampled rows, rich in hits. Any-hit rate of the full collection: about 1.4%.
HTRA1 inhibitor = blocks human HTRA1 serine peptidase; Q92743; recombinant HTRA1, FP-rhodamine activity-based probe, fluorescence polarization; inhibition, % at 5.96 µM; 340,000 tested, 0.5% active; AID 504803; in the data active = inhibition above about 36%
Target sequence (Q92743 whole entry, looked up): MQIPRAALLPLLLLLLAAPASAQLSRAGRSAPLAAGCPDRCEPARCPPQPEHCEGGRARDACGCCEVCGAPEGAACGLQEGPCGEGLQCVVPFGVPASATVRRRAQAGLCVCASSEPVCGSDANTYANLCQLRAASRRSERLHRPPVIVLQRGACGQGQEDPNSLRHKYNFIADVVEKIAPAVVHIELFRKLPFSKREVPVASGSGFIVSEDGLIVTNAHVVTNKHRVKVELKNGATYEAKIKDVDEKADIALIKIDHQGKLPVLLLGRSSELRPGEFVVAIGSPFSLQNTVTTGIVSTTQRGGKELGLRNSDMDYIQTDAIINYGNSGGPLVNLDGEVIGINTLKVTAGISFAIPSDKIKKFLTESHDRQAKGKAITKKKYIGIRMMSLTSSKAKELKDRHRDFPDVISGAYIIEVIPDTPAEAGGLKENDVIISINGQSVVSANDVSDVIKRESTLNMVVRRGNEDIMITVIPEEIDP
RBBP9 inh = inhibitors of human serine hydrolase RBBP9; O75884; recombinant RBBP9, FP-Rh probe fluorescence polarization; inhibition, % at 7.94 µM; 220,000 tested, 0.2% active;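 active = inhibition above the campaign mean of all tested compounds plus 3 SD, cut at about 14% in these data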
Target sequence (O75884 whole entry, looked up): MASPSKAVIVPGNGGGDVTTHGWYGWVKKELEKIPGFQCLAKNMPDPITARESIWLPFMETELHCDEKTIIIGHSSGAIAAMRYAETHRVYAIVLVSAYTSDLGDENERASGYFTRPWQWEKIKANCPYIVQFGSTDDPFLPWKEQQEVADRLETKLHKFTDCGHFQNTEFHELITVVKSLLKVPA
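system = RBBP9 protein | input = RBBP9 at 2.5 µM in dispensed solution, before mixing | measured by = fluorescence polarization (mP), excitation 525 nm, emission 598 nm | incubation = enzyme-compound preincubation 30 min, then probe labeling 45 min, 25 °C | buffer or medium = Tris-NaCl-Pluronic buffer, pH 8.0 | compound = single dose 7.94 µM | also added = FP-Rh probe, 375 nM dispensing solution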
ABHD4 inh = inhibitors of mouse ABHD4; 370,000 tested, 0.54% active; purified mABHD4, FP-Rh probe fluorescence polarization; inhibition, % at 8.92 µM;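 active = inhibition exceeding the mean over every tested compound plus 3 SD, cut at about 30% in these data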
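Test system: mABHD4 protein | Buffer or medium: HEPES pH 7.0 buffer, 150 mM NaCl, 0.01% Pluronic F-127 | Probe or stimulus: FP-Rh fluorescent activity-based probe, added after compound pre-incubation | Timing: Pre-incubation 45 min, probe exposure 60 min, at 25 °C | Technique: Fluorescence polarization, excitation 525 nm, emission 598 nm, BODIPY TMR filters | Repeats: Single well per compound (singlicate)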
SIAE inh = inhibitors of human sialic acid acetylesterase SIAE; 370,000 tested, 0.69% active; inhibition, % at 9.66 µM; Q9HAT2; SIAE FP-Rh probe binding, fluorescence polarization;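 active = inhibition above a cutoff: mean of compounds within the control limits plus 3 SD of those, cut at about 17% in these data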
RBBP9 inh conf = human RBBP9 inhibition, confirmation. 410 tested, 36% active. inhibition, % at 7.94 µM. recombinant RBBP9, FP-Rh probe fluorescence polarization. shares compounds with RBBP9 inh;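 active = inhibition above the hit cutoff derived for the primary screen, cut at about 15% in these data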
Each line names hits and unclear results; the compound was inactive in the other large screens (follow-up assays come after a bar, where shown).

CC(C)=NOC(=O)c1c(C)noc1-c1snnc1C	RBBP9 inh 18 | RBBP9 inh conf inactive
O=C(CN1CCNCC1)Nc1ccc(Oc2ccccc2)cc1	RBBP9 inh 15 | RBBP9 inh conf 24
CCCCCc1ccc(OCCCC[n+]2cccc(C)c2)c(CCCCC)c1	RBBP9 inh 15 | RBBP9 inh conf inactive
CCN(CC)C(=O)C(=O)c1cccn1-c1ccccc1C#N	RBBP9 inh 21 | RBBP9 inh conf inactive
COC(=O)[C@]12C[C@H](CC(=O)NCCCCc3ccccc3)C(=O)N(CCC3=CCCCC3)C1=C[C@H](C1CCCC1)O[C@@H]2C	none (no result: HTRA1 inhibitor, RBBP9 inh)
CC(C)CCN(C)C1CCN(C(=O)NCc2ccccc2)CC1	none (no result: HTRA1 inhibitor, RBBP9 inh)
CN(CC(=O)NCCc1ccccc1)S(=O)(=O)c1ccc(Br)cc1	RBBP9 inh 15 | RBBP9 inh conf inactive
Nc1ccccc1N1CCN(C(=O)c2ccccc2)CC1	RBBP9 inh 15 | RBBP9 inh conf inactive
Cc1ccc(NC2c3ncccc3C(=O)N2c2ccccc2C)cc1C (configuration not stated)	RBBP9 inh 18 | RBBP9 inh conf 24
COc1cc(/C=N/Nc2ccc(F)cc2F)cc(OC)c1O	RBBP9 inh 17 | RBBP9 inh conf 53
COc1ccccc1N(C)S(=O)(=O)c1ccc(Cl)c(C(=O)Nc2ccccc2N2CCOCC2)c1	none (no result: RBBP9 inh)
COC(=O)[C@]12C[C@H](CC(=O)NCc3ccc(C)o3)C(=O)N(Cc3ccco3)C1=C[C@H](C(C)(C)C)O[C@@H]2C	none (no result: HTRA1 inhibitor, RBBP9 inh)
N#Cc1ncc(C(F)(F)F)cc1Sc1ccc(N)cc1	RBBP9 inh 19 | RBBP9 inh conf inactive
CCOc1ccccc1NC(=O)CSc1nnc2ccc(-c3cccnc3)nn12	RBBP9 inh 15 | RBBP9 inh conf inactive
Cc1nc2ccc(-c3nc4ccc(N)cc4[nH]3)cc2[nH]1	none
Cc1ccc(S(=O)(=O)Nc2ccc3cn[nH]c3c2)cc1	none (no result: RBBP9 inh)
CCOc1ccc(OCC)c(NS(=O)(=O)c2cn(C)cn2)c1	none (no result: RBBP9 inh)
CCCS(=O)(=O)Nc1ccc2cn[nH]c2c1	RBBP9 inh 17 | RBBP9 inh conf inactive
CC(C)NC(=O)c1sc(=S)n2c1[nH]c(=O)c1ccc(C(=O)NCCc3ccc(Cl)cc3)cc12	none (no result: RBBP9 inh)
CC(C)(C)C(=O)COC(=O)c1c2c(nc3ccccc13)CCC2	none
Cc1sc(NC(=O)c2ccco2)c(C(Nc2ccccn2)c2ccccc2)c1C (configuration not stated)	RBBP9 inh 21 | RBBP9 inh conf inactive
CC(=O)Oc1c(I)cc(I)cc1C(=O)Nc1ccc(Cl)cc1	none (no result: RBBP9 inh)
COc1ccc(NC(=O)Nc2ccc3oc(C)nc3c2)cc1	none
c1ccc2sc(-c3csc4c3CCNC4)nc2c1	none (no result: HTRA1 inhibitor, RBBP9 inh)
CSc1ccc(/C=C/C(=O)c2ccc(NC(=O)C(C)C)cc2)cc1	none
O=C(c1ccccc1)c1ccc(C(=O)N2CCN(c3ccccc3O)CC2)cc1	none (no result: RBBP9 inh)
O=C(O)c1ccc(NC2=Nc3cccc4cccc2c34)cc1	RBBP9 inh 15 | RBBP9 inh conf inactive
CCCC#C/C(CCC)=C1\c2ccccc2C(=O)N1c1ccccc1	none (no result: HTRA1 inhibitor, RBBP9 inh)
CC(C)CN(C(=O)COC(=O)/C=C/c1cccs1)c1c(N)n(Cc2ccccc2)c(=O)[nH]c1=O	none (no result: RBBP9 inh)
COc1cc(/C=N/Nc2ccccc2[N+](=O)[O-])cc(OC)c1O	none
Cc1nnc(Sc2cc(NCCO)c([N+](=O)[O-])c3nonc23)s1	RBBP9 inh 18 | RBBP9 inh conf 24
Cc1cc2ccccc2nc1SCC(=O)N1c2ccccc2CC1C (configuration not stated)	RBBP9 inh 14 | RBBP9 inh conf inactive
Oc1ccc(O)c(-c2cnns2)c1	RBBP9 inh 18 | RBBP9 inh conf 55
C/C(Cc1ccccc1)=N\NC(=O)CNC(=O)c1cccc(Cl)c1	RBBP9 inh 21 | RBBP9 inh conf inactive
COc1ccc(N/C=C2\CCc3ccccc3C2=O)cc1	RBBP9 inh 18 | RBBP9 inh conf inactive
Cc1ccc(S(=O)(=O)N(C)c2ccccc2)cc1	RBBP9 inh 14 | RBBP9 inh conf inactive
CCOc1cc(-c2ccc(N)c(OCC)c2)ccc1N	RBBP9 inh 16 | RBBP9 inh conf 29
CCN=C1S/C(=C\c2cc(OCC)c(O)cc2Br)C(=O)N1CC	RBBP9 inh 24 | RBBP9 inh conf inactive
CCOc1ccc(CSC(=N)N)cc1	none
Cc1cccc(NC(=O)c2ncn3c2C(=O)NC[C@H]3C)c1	none (no result: RBBP9 inh)
CCOC(=O)C1CCCN(C(=S)Nc2ccc(F)cc2)C1 (configuration not stated)	RBBP9 inh 23 | RBBP9 inh conf inactive
O=C1CC(c2ccccc2)c2cc(O)ccc2O1 (configuration not stated)	none
O=C1CCCc2c1cc(C(=O)NCCCN1CCOCC1)c(=O)n2-c1ccc(Cl)cc1	none
COC(=O)[C@]12C=CCN1[C@@H](c1ccc(OC)c(OC)c1)c1c(c3ccccc3n1S(=O)(=O)c1ccc(C)cc1)C2	none (no result: HTRA1 inhibitor, RBBP9 inh)
Cc1ccc(C(=O)C[n+]2cc(-c3ccc(C)cc3)n3c2CCCCC3)cc1	RBBP9 inh 21 | RBBP9 inh conf inactive
C/C(=N/NC(N)=S)c1ccc(Br)s1	none
O=[N+]([O-])c1c(NCCCO)cc(Sc2nc3ccccc3s2)c2nonc12	RBBP9 inh 17 (no result: ABHD4 inh, SIAE inh) | RBBP9 inh conf 23
COC(=O)COc1ccc2c(=O)c(-c3ccccc3OC)coc2c1	RBBP9 inh 19 | RBBP9 inh conf inactive
Cc1noc(C)c1-c1ccc(C(=O)NCc2cccnc2)c2occc12	none (no result: HTRA1 inhibitor, RBBP9 inh)
O=C(CN1CCOCC1)Nc1ccc(Oc2ccccc2)cc1	none
O=C(CSc1nc(-c2ccccc2)cc(=O)[nH]1)N1CCc2ccccc21	RBBP9 inh 16 | RBBP9 inh conf inactive
O=C(COC(=O)c1ccc(O)cc1)Nc1ncc(Cl)cc1Cl	none
CC(=O)N1c2ccccc2C(C)=NCC1C(=O)NC1CCCCC1 (configuration not stated)	none (no result: HTRA1 inhibitor, RBBP9 inh)
COC(=O)c1cc2c(c3c4cc(OC)ccc4n(S(=O)(=O)c4ccc(F)cc4)c13)C(=O)N(C)C2	none (no result: HTRA1 inhibitor, RBBP9 inh)
COc1cccc(CNC(=O)CN(C)S(=O)(=O)c2cccc3cccnc23)c1	RBBP9 inh 21 | RBBP9 inh conf inactive
CCOc1ccc(NC(=O)NNC(=O)COc2ccc3ccccc3c2)cc1	none (no result: RBBP9 inh)
Cc1cc(O)ccc1Nc1nc2ccccc2nc1Nc1ccc(O)cc1C	RBBP9 inh 21, SIAE inh 20 | RBBP9 inh conf inactive
CC(=O)CCC(=O)OCC(=O)Nc1ccc(SC(F)F)cc1	none
Cc1nc2cc(NC(=O)N(C)c3ccc4ccccc4c3)ccc2o1	RBBP9 inh 16 | RBBP9 inh conf inactive
O=C(c1ccccc1)N1CCN(c2ccc([N+](=O)[O-])cc2-n2cccc2)CC1	RBBP9 inh 14 | RBBP9 inh conf inactive
COc1ccc(NC(=O)NC(C)(C(F)(F)F)C(F)(F)F)cc1	none
